How the values were obtained:
Norovirus = experiment: Antiviral activity Norovirus infected in human HG23 cells assessed as decrease in viral RNA level measured after 48 hrs by qRT-PCR analysis; format: functional, cell-based; conditions: HG23, 48 h
How it was run: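 Norwalk virus replicon-bearing HG23 cells, confluent and semi-confluent, exposed 48 h to compound (up to 100 μM) or DMSO (<0.1%) in medium. Total RNA extracted, viral genome quantified by real-time qRT-PCR; EC50 derived from concentration-response data.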

[1] = Cytotoxicity against human HG23 cells measured after 72 hrs by […] CytoTox-96 non-radioactive assay; format: cell-based
[2] = Inhibition of Norovirus 3CL protease preincubated for 30 mins followed by addition of Edans-DFHLQ/GP-Dabcyl as substrate measured after 1 hr by FRET assay
How it was run: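 Protease preincubated 30 min at 37°C with serially diluted compound or DMSO in 20 mM HEPES pH 8, 200 mM NaCl, 0.4 mM EDTA, 60% glycerol, 6 mM DTT; Edans-DFHLQ/GP-Dabcyl substrate then added. Fluorescence (ex 360/em 460 nm) read 1 h later; background (substrate, no protease) subtracted; IC50 from variable-slope dose-response fit.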

Row | SMILES | EC50 (Norovirus) | CC50 at 72 h [1] | IC50 [2]
1 | O=C[C@H](C[C@@H]1CCNC1=O)NC(=O)[C@H](CC1CCCCC1)NS(=O)(=O)c1cccs1 | 8500 nM | > 100000 nM | 10400 nM
2 | O=C1NCC[C@H]1C[C@H](NC(=O)[C@H](CC1CCCCC1)NS(=O)(=O)c1cccc(Cl)c1)C(O)S(=O)(=O)O (stereo partly specified) | 1900 nM | > 100000 nM | 5700 nM
3 | O=C1NCC[C@H]1C[C@H](NC(=O)[C@H](CC1CCCCC1)NS(=O)(=O)c1ccc(-c2ccccc2)cc1)C(O)S(=O)(=O)O (stereo partly specified) | 1200 nM | > 100000 nM | 1100 nM
4 | O=C[C@H](C[C@@H]1CCNC1=O)NC(=O)[C@H](CC1CCCCC1)NS(=O)(=O)CCN1C(=O)c2ccccc2C1=O | 2300 nM | > 100000 nM | 2500 nM
5 | O=C[C@H](C[C@@H]1CCNC1=O)NC(=O)[C@H](CC1CCCCC1)NS(=O)(=O)c1ccc(F)cc1 | 2000 nM | > 100000 nM | 4800 nM
6 | O=C[C@H](C[C@@H]1CCNC1=O)NC(=O)[C@H](CC1CCCCC1)NS(=O)(=O)Cc1ccccc1 | 4100 nM | > 100000 nM | 4500 nM
7 | COc1ccc(OCCCS(=O)(=O)N[C@@H](CC2CCCCC2)C(=O)N[C@@H](C[C@@H]2CCNC2=O)C(O)S(=O)(=O)O)cc1 (stereo partly specified) | 200 nM | > 100000 nM | 1600 nM
8 | O=C[C@H](C[C@@H]1CCNC1=O)NC(=O)[C@H](CC1CCCCC1)NS(=O)(=O)c1ccc(-c2ccccc2)cc1 | 1300 nM | > 100000 nM | 1300 nM
9 | O=C[C@H](C[C@@H]1CCNC1=O)NC(=O)[C@H](CC1CCCCC1)NS(=O)(=O)CCc1ccccc1 | 700 nM | > 100000 nM | 1800 nM
10 | O=C1NCC[C@H]1C[C@H](NC(=O)[C@H](CC1CCCCC1)NS(=O)(=O)c1ccc(Cl)cc1)C(O)S(=O)(=O)O (stereo partly specified) | 7200 nM | > 100000 nM | 5100 nM
11 | O=C1NCC[C@H]1C[C@H](NC(=O)[C@H](CC1CCCCC1)NS(=O)(=O)CCN1C(=O)c2ccccc2C1=O)C(O)S(=O)(=O)O (stereo partly specified) | 2100 nM | > 100000 nM | 2600 nM
12 | CCCCCCCCCCOC(=O)N[C@@H](CC1CCCCC1)C(=O)N[C@H](C=O)C[C@@H]1CCNC1=O | 100 nM | 32100 nM | 300 nM
13 | O=C(N[C@@H](CC1CCCCC1)C(=O)N[C@@H](C[C@@H]1CCNC1=O)C(O)S(=O)(=O)O)OCCc1cccc(Cl)c1 (stereo partly specified) | 100 nM | 46700 nM | 500 nM
14 | O=C[C@H](C[C@@H]1CCNC1=O)NC(=O)[C@H](CC1CCCCC1)NS(=O)(=O)c1cccc(Cl)c1 | 2300 nM | > 100000 nM | 5500 nM
15 | O=C[C@H](C[C@@H]1CCNC1=O)NC(=O)[C@H](CC1CCCCC1)NS(=O)(=O)c1ccccc1 | 9500 nM | > 100000 nM | 8500 nM
16 | O=C[C@H](C[C@@H]1CCNC1=O)NC(=O)[C@H](CC1CCCCC1)NS(=O)(=O)CCc1cccc(Cl)c1 | 1100 nM | > 100000 nM | 2300 nM

Row | SMILES | EC50 (Norovirus) | CC50 at 72 h [1] | IC50 [2]
17 | O=C1NCC[C@H]1C[C@H](NC(=O)[C@H](CC1CCCCC1)NS(=O)(=O)CCc1cccc(Cl)c1)C(O)S(=O)(=O)O (stereo partly specified) | 800 nM | > 100000 nM | 1900 nM
18 | CCCCCCCCS(=O)(=O)N[C@@H](CC1CCCCC1)C(=O)N[C@@H](C[C@@H]1CCNC1=O)C(O)S(=O)(=O)O (stereo partly specified) | 200 nM | 35400 nM | 1100 nM
19 | O=C[C@H](C[C@@H]1CCNC1=O)NC(=O)[C@H](CC1CCCCC1)NS(=O)(=O)c1ccc(Cl)cc1 | 3500 nM | > 100000 nM | 5800 nM
20 | O=C1NCC[C@H]1C[C@H](NC(=O)[C@H](CC1CCCCC1)NS(=O)(=O)c1ccccc1)C(O)S(=O)(=O)O (stereo partly specified) | 12300 nM | > 100000 nM | 13500 nM
21 | O=C1NCC[C@H]1C[C@H](NC(=O)[C@H](CC1CCCCC1)NS(=O)(=O)c1cccs1)C(O)S(=O)(=O)O (stereo partly specified) | 8100 nM | > 100000 nM | 8500 nM
22 | O=C1NCC[C@H]1C[C@H](NC(=O)[C@H](CC1CCCCC1)NS(=O)(=O)Cc1ccccc1)C(O)S(=O)(=O)O (stereo partly specified) | 4300 nM | > 100000 nM | 4300 nM
23 | CCCCCCCCCCOC(=O)N[C@@H](CC1CCCCC1)C(=O)N[C@@H](C[C@@H]1CCNC1=O)C(O)S(=O)(=O)O (stereo partly specified) | 200 nM | 34500 nM | 400 nM
24 | O=C[C@H](C[C@@H]1CCNC1=O)NC(=O)[C@H](CC1CCCCC1)NS(=O)(=O)Cc1ccc(Cl)cc1 | 2400 nM | > 100000 nM | 1800 nM
25 | O=C1NCC[C@H]1C[C@H](NC(=O)[C@H](CC1CCCCC1)NS(=O)(=O)CCc1ccccc1)C(O)S(=O)(=O)O (stereo partly specified) | 800 nM | > 100000 nM | 2100 nM
26 | O=C[C@H](C[C@@H]1CCNC1=O)NC(=O)[C@H](CC1CCCCC1)NC(=O)OCCOCc1ccccc1 | 200 nM | > 100000 nM | 2100 nM
27 | CCCCCCCCS(=O)(=O)N[C@@H](CC1CCCCC1)C(=O)N[C@H](C=O)C[C@@H]1CCNC1=O | 300 nM | 33800 nM | 1200 nM
28 | COc1ccc(OCCCS(=O)(=O)N[C@@H](CC2CCCCC2)C(=O)N[C@H](C=O)C[C@@H]2CCNC2=O)cc1 | 200 nM | > 100000 nM | 1800 nM
29 | O=C(N[C@@H](CC1CCCCC1)C(=O)N[C@@H](C[C@@H]1CCNC1=O)C(O)S(=O)(=O)O)OCCOCc1ccccc1 (stereo partly specified) | 300 nM | > 100000 nM | 1600 nM
30 | O=C1NCC[C@H]1C[C@H](NC(=O)[C@H](CC1CCCCC1)NS(=O)(=O)c1ccc(F)cc1)C(O)S(=O)(=O)O (stereo partly specified) | 2100 nM | > 100000 nM | 6200 nM
31 | O=C[C@H](C[C@@H]1CCNC1=O)NC(=O)[C@H](CC1CCCCC1)NC(=O)OCCc1cccc(Cl)c1 | 100 nM | 43200 nM | 600 nM
32 | O=C1NCC[C@H]1C[C@H](NC(=O)[C@H](CC1CCCCC1)NS(=O)(=O)Cc1ccc(Cl)cc1)C(O)S(=O)(=O)O (stereo partly specified) | 2200 nM | > 100000 nM | 1200 nM

— ChEMBL document CHEMBL4002574, “Structure-based exploration and exploitation of the S4 subsite of norovirus 3CL protease in the design of potent and permeable inhibitors” (Eur J Med Chem, 2017)
